# A selection: hits, their analogues and other compounds. The true share with any hit is near 3%.
# Myeloid diff 2 – promotes myeloid progenitor differentiation | AID 624256 | 1% of 360,000 active | calls only at 10 µM | ER-HoxA9 myeloid progenitors, lysozyme-GFP differentiation, flow cytometry;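 active = normalized GFP-positive differentiation at or above the plate's own cutoff, the solvent-only control mean plus 3 SD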;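 note: cells exposed to compound for four days before flow analysis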
# Exocytosis inh – lytic granule exocytosis inhibition | TALL-104 LAMP-1 surface exposure, flow cytometry; cells stimulated with thapsigargin and PMA | inhibition, % at 10 µM | 0.66% of 360,000 active;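 active = inhibition above about 55%, limit read from the data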
# SENP1 FRET inh – blocks the human SENP1 SUMO protease catalytic domain; recombinant SENP1 catalytic domain, CyPet-SUMO1-YPet FRET cleavage; inhibition, % at 10 µM; 0.21% of 360,000 active; AID 624204;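 active = inhibition at least 30% at 10 µM, raw YFP signal under a set limit, fluorescence ratio 0.5 to 1.5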;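 note: 0% = enzyme with DMSO and 100% = no enzyme wells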
# Target sequence (Q9P0U3 419-644 limits assumed): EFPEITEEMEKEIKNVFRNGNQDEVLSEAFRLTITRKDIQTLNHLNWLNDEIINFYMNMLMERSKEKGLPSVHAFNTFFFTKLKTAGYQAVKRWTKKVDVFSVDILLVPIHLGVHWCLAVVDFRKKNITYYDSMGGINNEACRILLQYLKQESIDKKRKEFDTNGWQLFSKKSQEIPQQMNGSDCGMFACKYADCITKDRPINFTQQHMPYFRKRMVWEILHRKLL
#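 Assay system: hSENP1 catalytic domain, recombinant. Amount: SENP1 enzyme, 20 pM final. Schedule: 50 min reaction, RT, dark. Technique: FRET, CFP and YFP emission. Control set: no-enzyme wells low, DMSO-plus-enzyme wells high control.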
# DSG3 Ab inh – human desmoglein-3 autoantibody binding inhibition; P32926; DSG3-coupled beads, scFv-anti-DSG3-GFP binding, flow cytometry; stronger effect = lower value; binding (percent of control), % at 10 µM; 0.48% of 310,000 active; AID 588358;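 active = binding more than 3 SD below its plate's average and above zero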;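 note: hits lower antibody fragment binding to DSG3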
# H9c2 protect – modulators protecting cardiomyocytes from myocardial damage; H9c2 cardiomyocytes, H2O2 injury protection, ATPLite, 2 h; protection from H2O2 cell death, % at 20 µM; 0.63% of 360,000 active; AID 588492;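 active = compounds giving at least 50% protection of heart cells from peroxide-induced death in the single-dose screen, raw or plate-pattern-corrected value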;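 note: 0% = DMSO wells with peroxide and 100% = DMSO wells without peroxide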
# HNF4A DNA FP – change in binding of human HNF4 alpha to DNA; P41235; 0.3% of 360,000 active; HNF4a-FITC DNA binding, fluorescence polarization, 1 h; activity change, % at 10 µM; in the data active = activity change above about 30%, passing the limit was not always enough
# Myeloid diff CP1 – compounds promoting myeloid differentiation | 2% of 2,300 active | calls only | ER-HoxA9 myeloid progenitors, GFP/Mac1 double-positive flow | shares compounds with Myeloid diff 2;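 active = share of green or green-and-red cells above 9 and 9% in run 1 or 4 and 3% in run 2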
# GFP autofluor – compound fluorescence in myeloid differentiation counter-screen | shares compounds with Myeloid diff 2 | ER-HoxA9 myeloid progenitors, no estrogen, GFP autofluorescence flow cytometry; vehicle wells 0%, positive control 100% | fluorescence response, % (test concentration not listed) | 7.4% of 2,300 active | AID 651707;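 active = over 5% cells positive for green fluorescent reporter, or over 2% positive for both it and APC stain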;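 note: range taken on the double positive population between DMSO and positive control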
# An asterisk follows results filed as active; i = inactive; · = no result shown; + = active, no number.
SMILES,Myeloid diff 2,Exocytosis inh,SENP1 FRET inh,DSG3 Ab inh,H9c2 protect,HNF4A DNA FP,Myeloid diff CP1,GFP autofluor
CN1C(=O)C(CC(=O)NC2CCCCC2)SC1=Nc1ccccc1 (centres undefined),i,1.0,-0.6,86.5,7.9,3.3,·,·
COc1ccc(C2SCC(=O)N2c2c(C)n(C)n(-c3ccccc3)c2=O)cc1OC (centres undefined),+,-2.7,1.0,·,2.2,0.4,i,0.3
CC1CCN(Cc2ccc(-c3nnn(CC(=O)Nc4ccccc4Cl)n3)cc2)CC1,+,-0.1,2.3,101.0,-25.1,0.2,i,0.0
CCOC(=O)N1CCN(C(=O)CSc2ccc3nnc(-c4ccncc4)n3n2)CC1,i,-0.7,7.0,113.2,32.1,-6.1,·,·
Oc1ccc(C[C@H]2CNC(=S)N2C[C@H]2CCCN2C[C@H](Cc2ccccc2)N2C[C@H](Cc3ccc(O)cc3)N(CC3CCCCCC3)C2=S)cc1,i,8.8,1.1,·,-12.4,-1.6,·,·
Nc1cccn2c(-c3ccc(Cl)cc3)cnc12,+,-3.3,-48.4,103.6,1.0,16.6,i,0.0
O=c1[nH]nc(SCCS(=O)(=O)c2ccc(F)cc2)n1-c1ccc2c(c1)OCCO2,i,-2.1,0.7,110.0,1.2,-4.3,·,·
CCS(=O)(=O)c1nc(S(=O)(=O)c2ccc(Cl)cc2)c(N2CCOCC2)s1,i,-3.5,1.0,100.6,-5.5,-0.4,i,0.0
COc1ccc(-n2nnnc2SCC(=O)Nc2nnc(C)s2)cc1,+,-1.4,-2.3,102.8,-10.0,0.3,i,0.6
COc1ccc(CN(C(=O)c2ccco2)c2ccc(C)c(C)c2)cc1,+,-0.3,1.6,101.0,-6.9,-3.3,i,0.0
CCCCc1c(CCC)c(=N)c2ccccc2n1C,i,0.3,0.6,101.3,-10.8,-0.5,i,0.0
CN(C)S(=O)(=O)NCC1CCCN(Cc2cc3ccccc3s2)C1 (centres undefined),i,-5.8,1.0,115.8,5.6,-4.7,i,0.3
CCCCOC(=O)C1=C(C)NC(=O)NC1c1ccc([N+](=O)[O-])s1 (centres undefined),+,2.0,-2.7,·,3.0,0.4,i,0.0
CCOC(=O)N1CCN(S(=O)(=O)c2ccc(C(=O)NNc3nc4c(C)cc(C)cc4s3)cc2)CC1,i,-0.7,35.7,·,47.5,-2.6,·,·
COCOCCn1cc(CN2CCS(=O)(=O)N(Cc3ccc(-c4ccc(Cl)cc4)cc3)C(CC(C)C)C2=O)nn1 (centres undefined),+,6.0,-0.1,112.5,16.0,3.9,i,0.3
CCOC(=O)C1=c2s/c(=C\c3cccnc3)c(=O)n2C(N)=C(C(=O)OC)C1c1cccnc1 (centres undefined),i,0.3,2.6,89.6,46.3,-0.5,·,·
CCOc1ccc(C(=O)COC(=O)Cc2n[nH]c(=O)c3ccccc23)cc1,·,-5.7,-1.3,82.4,44.2,3.1,·,·
CCCCC(=O)NC(NC(=S)N1CCOCC1)C(Cl)(Cl)Cl (centres undefined),i,0.9,3.0,127.5,7.7,-2.3,·,·
FC(F)(F)c1cccc(-n2c(Cn3nnc4ccccc43)n[nH]c2=S)c1,i,18.7,1.9,108.8,4.0,-4.3,·,·
Cc1ccc(NC(=S)N(CCCN2CCCC2)Cc2cccn2Cc2ccc(Cl)cc2)cc1Cl,+,65.4*,2.1,111.7,-15.6,-0.9,i,0.0
Cc1cc(C)cc(NC(=O)c2cccc3c2C(=O)N(C2CCCCC2)C3)c1,i,1.4,0.9,97.2,-9.6,1.7,·,·
CCCNC(=O)N[C@H]1CC[C@@H](CCn2cc(-c3cccc(F)c3)nn2)O[C@@H]1CO,+,-0.3,1.1,·,·,4.8,i,0.3
CCOC(=O)c1c(NC(=O)COC(=O)CCOc2ccc(C)cc2)sc(C(=O)N(C)C)c1C,i,-8.2,-2.4,108.5,-2.7,4.7,·,·
COc1ccc(-n2nc3c(N4CCC(C(=O)NCc5cccc(C)c5)CC4)nnc(C)c3c2C)cc1,i,48.2,8.4,110.2,-16.3,9.6,·,·
FC(F)(F)c1ccccc1Cc1c(-c2ccc(Cl)cc2)nc2ccc(Cl)cn12,i,-5.5,-5.6,·,-6.3,4.7,·,·
SMILES,Myeloid diff 2,Exocytosis inh,SENP1 FRET inh,DSG3 Ab inh,H9c2 protect,HNF4A DNA FP,Myeloid diff CP1,GFP autofluor
CCOc1cc(/C=C2\N=C(C)OC2=O)cc(Br)c1OCC(=O)OC,+,-0.8,-5.8,84.7,-5.0,-3.0,i,0.4
Cc1cccc(-c2sc(Nc3ccccc3)n[n+]2-c2ccc(F)cc2)c1,i,-3.2,-2.7,104.6,0.5,2.2,·,·
COc1ccc2[nH]c(C(=O)N3CCC(CO)(Cc4cccc(C(F)(F)F)c4)CC3)c(C)c2c1,i,4.9,0.3,99.9,-1.3,-4.1,·,·
Cc1ccc2c(c1)c1c(c(=O)n(-c3ccccc3C)c(=O)n1CC(=O)NCC1CCCO1)n2C (centres undefined),i,-2.7,3.2,99.2,-1.5,-2.6,·,·
Cc1cc(Cl)ccc1OCCCC(=O)Nc1ccc(S(=O)(=O)Nc2ncccn2)cc1,i,-0.3,-4.5,·,-3.4,0.8,·,·
COC(=O)[C@@]12C[C@@H](CC(=O)NCc3ccc(C)o3)C(=O)N(Cc3ccco3)C1=CCC(C)(C)C2,i,-3.1,-1.0,·,·,1.3,·,·
CCN(CC)CCNC(CC(=O)Nc1ccc(Cl)cc1Cl)C(=O)O (centres undefined),i,-1.1,0.3,·,-2.1,-1.9,·,·
Cc1ccccc1CNC(=O)CCNS(=O)(=O)c1ccc(OC(F)(F)F)cc1,i,-1.3,-1.0,101.6,1.3,-0.7,·,·
Cc1ccc(CN2CCN(C(=O)CC(C)C)CC2)cc1,i,-1.5,1.6,120.5,1.1,-1.4,·,·
COC(=O)C(C)(C)c1cccnc1C#N,i,-1.4,1.1,99.5,37.2,-4.3,i,0.0
Nc1ccc(-c2cnc3ccccc3n2)cc1,i,-3.1,-37.1,98.8,-12.5,0.3,·,·
Cc1cccc(N2CCN(S(=O)(=O)c3c(C)[nH]c(=O)[nH]c3=O)CC2)c1C,i,9.7,0.5,122.5,2.3,3.5,i,0.3
CCN(CC)c1ccc2c(C)c(Cl)c(=O)oc2c1,i,9.3,-27.9,94.0,-17.3,-14.3,·,·
O=C1/C(=C/c2ccccc2)CCCc2ccccc21,i,2.4,0.0,74.0,-5.4,-4.2,·,·
Cc1ccc(OCC(=O)Nc2cnn(CCCC(=O)O)c2)c([N+](=O)[O-])c1,i,-3.7,2.2,99.7,6.0,-1.3,·,·
N#Cc1cc(C#N)c(N2CCN(c3ccccn3)CC2)nc1N,+,0.1,-51.6,111.3,22.1,1.4,i,0.3

# Screens as filed in PubChem.
